HUVEC prolif 384: blocks proliferation of human endothelial cells; HUVEC proliferation, CellTiter-Glo luminescence, 72 h; stronger effect = lower value; viability, % at 10 µM (by protocol); 1.1% of 86,000 active;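 active means viability at or below 30%; inactive means viability above 30%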;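 further: 100% = median luminescence of DMSO-only cell control wells on each plate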
Fibroblast inh: blocks proliferation of human lung fibroblasts; LL 47 human lung fibroblast viability, ATP luminescence; stronger effect = lower value; AID 719; viability, % at 10 µM; 1.1% of 85,000 active;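 active means viability at or below 50% in the single dose screen; inactive means viability above 50%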;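 further: compound exposure lasted 72 h before the ATP readout; 100% = median luminescence of untreated cell-only wells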
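material = human LL 47 lung fibroblast cells | dosing = compounds added from tenfold dosing solution, 0.1% DMSO final | timing = overnight cell rest, 72 h compound treatment at 37 °C | measured by = CellTiter-Glo luminescence measuring cellular ATP | evaluation = % viability versus median cells-only luminescence | control set = cell-only wells, no compound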
HCT116 PTEN-null: PTEN-deleted cell growth suppression; HCT116 PTEN-null viability, CellTiter-Glo, 60 h; stronger effect = lower value; viability, % at 10 µM; 1.2% of 140,000 active;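 active means viability at or below a set limit, 4 SD under the median of all tested compounds, cut at about 3.7% in these data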;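 further: PTEN knockout HCT116 line with beta catenin targeted HCT116 as companion control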
HCT116 bCat-KO: beta-catenin-lacking colon tumor cell growth suppression; viability, % at 10 µM; AID 818; 1.5% of 140,000 active; HCT116 beta-catenin knockout viability, CellTiter-Glo, 60 h; stronger effect = lower value;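 active means viability at or under a set limit, the compound median less 4 SD, cut at about 6% in these data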;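 further: 0% = Hyamine 1622 control at 20 µM and 100% = untreated cell control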
H69AR growth 86K: growth inhibitors of human H69AR lung tumor cells; H69AR lung tumor viability, ATP luminescence, 72 h; stronger effect = lower value; viability, % at 10 µM; 6% of 85,000 active; AID 598;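 active means viability at or below 40%; inactive means viability above 40%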;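 further: multidrug resistant small cell line overexpressing MRP-1 efflux transporter; 100% = mean luminescence of untreated control wells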
* marks the source's active call; other numbers are inactive results; x = no result shown. Only a selection was taken, and hits are over-represented in it overall.

SMILES	HUVEC prolif 384	Fibroblast inh	HCT116 PTEN-null	HCT116 bCat-KO	H69AR growth 86K
CC(OC(=O)c1ccc([N+](=O)[O-])s1)C(=O)Nc1ncc(Cl)cc1Cl (stereo not drawn)	x	x	91	82	x
CN1CCN(C(=S)NC(=O)c2ccc(C(C)(C)C)cc2)CC1	x	x	105	98	x
Cc1cc(C)n(-c2nc(SCC(=O)Nc3nccs3)c3c4c(sc3n2)COC(C)(C)C4)n1	61	69	84	73	47
CCC(C(=O)O/N=C(\N)c1cccc(C)c1)c1ccccc1 (stereo not drawn)	89	82	66	64	7.9*
Cc1cc(=O)oc2cc(OCC3CC(c4ccccc4)=NO3)ccc12 (stereo not drawn)	64	91	43	40	24*
Cc1ccc(/C(N)=N/OC(=O)/C=C/c2ccccc2)cc1	98	95	85	87	100
CC(C)N1C/C(=C/c2ccsc2)C(=O)/C(=C/c2ccsc2)C1	x	x	1.5*	2.6*	x
CCC(C)(C)C1CCc2c(sc(NC(=O)c3cccs3)c2C(N)=O)C1 (stereo not drawn)	93	88	87	90	81
COCCN1CSC(=S)N(Cc2ccco2)C1	70	82	41	25	0.8*
COc1ccccc1N1CCN(c2cc(C)nc3nc(C)nn23)CC1	99	99	92	87	40*
CC(C)CN=c1cc(-c2ccccc2)oc2ccc(Cl)cc12	101	79	14	15	55
CC(=O)Nc1ccc2nc(-c3cccs3)[nH]c2c1	106	110	93	89	90
Cc1ccc2[nH]c(=O)c(COC(=O)c3cccs3)cc2c1	x	x	82	74	x
CC1(C)Cc2c(C#N)c(N3CCN(C(=O)c4ccco4)CC3)nc(Cc3ccccc3)c2CO1	21*	79	1.0*	1.5*	55
CCOC(=O)C1(C(F)(F)F)N=C(c2cccnc2)OC(N2CCCCC2)=N1 (stereo not drawn)	x	x	102	98	x
O=c1[nH]c2cc3c(cc2cc1C(c1nnnn1C1CCCC1)N1CCSCC1)OCCO3 (stereo not drawn)	65	81	12	67	6.4*
COc1ccc(/C=C(/NC(=O)c2ccccc2)c2nc3ccccc3[nH]2)cc1OC	x	x	98	86	x
COc1ccccc1C(=O)NC(=Nc1nc2ccccc2o1)NC(=O)c1ccccc1OC	14*	71	2.1*	2.5*	18*
COC(=O)c1ccccc1NC(=O)C1CC(=O)N(c2ccc(C)c(C)c2)C1 (stereo not drawn)	95	102	98	103	32*
CCc1ccc(CCC(=O)Nc2sc3c(c2C#N)CCCC3)o1	34	58	17	16	33*
COc1ccc2c(c1)C(=O)[C@@H](O)[C@H](c1ccc(OC)c(Br)c1)O2	x	x	11	11	x
N#CCCn1cc(/C=N/O)c(-c2ccc(-c3ccccc3)cc2)n1	56	74	39	47	32*
Oc1ccc(Cl)cc1-c1cc(-c2ccccc2Cl)[nH]n1	62	76	34	28	31*
c1ccc(C2=Nn3c(nnc3-c3cc(-c4ccccc4)n[nH]3)SC2)cc1	90	63	79	77	40*
CCN(Cc1cc2cc(OC)ccc2[nH]c1=O)C(=O)c1ccncc1	85	96	97	105	88
SMILES	HUVEC prolif 384	Fibroblast inh	HCT116 PTEN-null	HCT116 bCat-KO	H69AR growth 86K
Cc1ccc(C)c(N2CCN(C(=O)c3ccc(Cn4c(=O)[nH]c5ccccc5c4=O)cc3)CC2)c1	37	93	10	8	7.5*
CN(C)CCCN1c2ccccc2Sc2ccccc21	90	90	54	64	57
Cc1sc2nc(CN3CCC(C)CC3)nc(Cl)c2c1C	x	x	0.8*	0.9*	x
Oc1ccc2ccccc2c1N=Nc1ccccn1	x	x	2.6*	2.4*	x
CCOc1cc2c(cc1OCC)C(c1ccccc1)N(c1ccccc1)C(=O)C2 (stereo not drawn)	x	x	51	43	x
O=C(N/N=C/c1cccnc1)c1ccccc1[N+](=O)[O-]	x	x	100	87	x
CCN(CC)S(=O)(=O)c1ccc(N2CCOCC2)c(NC(=O)C23CC4CC(CC(Cl)(C4)C2)C3)c1	x	x	65	76	x
COc1cc(C(=O)Nc2cccc(-c3nc4cc(C)ccc4o3)c2C)cc(OC)c1OC	84	82	112	89	73
CCn1c(SCC(=O)Nc2cc(C)on2)nc2sc3c(c2c1=O)CCCC3	78	15*	2.3*	14	7.1*
COCC(C)NC(=O)NC1(C(F)(F)F)Oc2ccc(Cl)cc2O1 (stereo not drawn)	52	65	34	29	23*
C=CCn1cnc2c(c1=O)c1nc3ccccc3nc1n2/N=C/c1cc(OC)c(OC)c(OC)c1	39	24*	1.4*	0.8*	8.9*
CCOC(=O)Cc1csc(NC(=O)CSc2nnnn2-c2ccc(C)cc2C)n1	94	105	96	103	96
Cc1ccc(-c2nnc(-c3ccc(NC(=O)c4ccco4)cc3)o2)cc1	74	61	49	25	37*
CCOc1ccc(-c2[nH]ncc2-c2csc(C)n2)c(O)c1	x	x	70	82	x
CCn1c(C)c(C2=CCN(S(=O)(=O)c3ccccc3)CC2)c2ccccc21	x	x	79	82	x
COc1ccc(CNC(=O)COC(=O)[C@H](Cc2c[nH]c3ccccc23)NC(=O)c2cccs2)cc1	x	x	79	85	x
Cn1nc(-c2ccc(Cl)cc2)nc2c(=O)n(C)c(=O)nc1-2	3.6*	32*	86	80	0.7*
CCCN(Cc1cc2cc(OC)ccc2[nH]c1=O)C(=O)c1ccncc1	80	85	66	74	25*
C(=C\c1ccccc1)/CSc1nnc(-c2ccccn2)n1Cc1ccco1	41	43*	16	16	19*
CCc1nnc(NC(=O)CSc2nc(-c3ccccc3)nc3ccccc23)s1	x	x	73	62	x
Cc1ccc2nc(C)/c(=N\O)c(C)nc2c1	93	98	87	88	6.8*
COC(=O)c1ccccc1NC(=O)c1cc([N+](=O)[O-])nn1Cc1ccccc1	x	x	93	100	x
Cc1cccc(NC(=O)CSc2nc3ccccc3c3nc(CCc4c(C)n[nH]c4C)nn23)c1	2.0*	26*	15	8	1.1*
CC(C)C(=O)N1CCN(c2ccc(NC(=O)c3ccc4c(c3)OCCO4)cc2Cl)CC1	3.2*	19*	1.7*	1.3*	6.2*
COC(=O)COc1ccc(S(=O)(=O)Nc2ccc3c(c2)OCO3)cc1Cl	2.3*	44*	99	93	104
SMILES	HUVEC prolif 384	Fibroblast inh	HCT116 PTEN-null	HCT116 bCat-KO	H69AR growth 86K
CCNc1nc(C)c2cc(Br)c(=O)n(CC)c2n1	38	37*	56	61	58
Nc1nc(OCC(F)(F)F)cc(Oc2ccccc2F)n1	85	x	102	91	36*
Cc1ccc(S(=O)(=O)N2CCN(C(=O)CSc3nc4ccccc4c(=O)[nH]3)CC2)c(C)c1	83	98	75	75	71
CCOC(=O)c1cnn(-c2ncnc3c2cnn3Cc2ccccc2)c1N	20*	92	x	x	26*
S=C(Cc1cccnc1)N1CCOCC1	x	x	93	89	x
CCC(=O)NC(C)C(c1cccs1)N1CCOCC1 (stereo not drawn)	99	97	x	x	105
CCS(=O)(=O)CCSc1nc2ccccc2o1	112	111	87	96	89
COCCn1c(-c2ccc(-c3ccccc3Cl)o2)nc2c1c(=O)[nH]c(=O)n2CC(C)C	37	60	61	62	18*
COc1cc(/C=C2/C(=O)NN(c3ccc(Cl)cc3)C2=O)ccc1OC(=O)c1ccco1	x	x	101	103	x
